Screening data (PubChem)
Shown are actives, neighbours in structure and some others; about 1.4% of the full set was active somewhere.
TNAP inh hi DEA – human TNAP enzyme inhibitors, primary screen, biochemical, luminescent, high phosphate acceptor level, uHTS; AID 1135, 2008; Alkaline phosphatase, tissue-nonspecific isozyme (Homo sapiens), P05186; purified TNAP, CDP-star luminescence, 1 M DEA; inhibition, % at 20 µM; 0.03% of 200,000 active;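 active = over 50% inhibition of tissue-nonspecific alkaline phosphatase at 20 µM in the single-dose screen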;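 note: plate controls were DMSO wells for no effect and EDTA-quenched wells as full inhibition for full effect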
Target sequence (P05186 whole entry, looked up): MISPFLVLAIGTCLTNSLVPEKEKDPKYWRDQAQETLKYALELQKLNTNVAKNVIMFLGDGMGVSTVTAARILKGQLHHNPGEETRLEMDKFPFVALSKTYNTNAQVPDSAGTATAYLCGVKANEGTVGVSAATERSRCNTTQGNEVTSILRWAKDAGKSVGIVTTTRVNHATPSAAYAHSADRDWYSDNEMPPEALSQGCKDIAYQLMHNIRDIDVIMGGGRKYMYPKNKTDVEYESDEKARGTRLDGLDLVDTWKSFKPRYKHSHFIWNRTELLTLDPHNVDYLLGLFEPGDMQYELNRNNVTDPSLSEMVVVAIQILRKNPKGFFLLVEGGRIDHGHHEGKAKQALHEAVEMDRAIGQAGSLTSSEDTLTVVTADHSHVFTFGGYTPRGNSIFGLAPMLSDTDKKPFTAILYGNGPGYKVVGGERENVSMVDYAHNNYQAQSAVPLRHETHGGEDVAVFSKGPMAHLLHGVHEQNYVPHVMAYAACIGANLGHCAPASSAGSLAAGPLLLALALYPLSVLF
CHT inh – inhibitors of human choline transporter CHT; High affinity choline transporter 1 (Homo sapiens), Q9GZV3; CHT-expressing cells, membrane potential dye, choline response; active compounds read low; B-score at 10 µM; 0.86% of 310,000 active; AID 488975, 2010;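 active = B-score over 3 SD under the library average, and starting fluorescence ratio not unusually high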;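 note: choline stimulus applied at its EC90 after an EC20 pre-addition; B-score computed on integrated fluorescence ratio after choline addition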
CHT allo act – CHT positive allosteric modulators, primary screen, cell-based, membrane potential dye, choline EC20; High affinity choline transporter 1 (Homo sapiens), Q9GZV3; CHT-expressing cells; active compounds read high; LV-AA mutant CHT in HEK293 cells; B-score at 10 µM; 0.49% of 310,000 active; AID 488977, 2010;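 active = initial fluorescence not abnormally high and integrated response B-score, plate-corrected, over 3 SD above library mean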
ABCB6 inh MLPCN – ABCB6 transporter inhibitors, primary screen, K562-ABCB6 cells, flow cytometry, MLPCN library; ATP-binding cassette sub-family B member 6 (Homo sapiens), Q9NP58; K562-ABCB6 porphyrin accumulation, 1 h; active compounds read low; fluorescence ratio to DMSO, % at 10 µM; 0.19% of 360,000 active; AID 602162, 2011;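 active = fluorescence ratio to DMSO below 75%, the collection mean minus 3 SD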;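 note: signal is porphyrin accumulated inside mitochondria; 100% equals median channel fluorescence of DMSO control wells; lower ratio means ABCB6 inhibition with less porphyrin fluorescence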
TNAP act hiacc – TNAP activators at high phosphate acceptor level, primary screen, biochemical, luminescence, uHTS; Alkaline phosphatase, tissue-nonspecific isozyme (Homo sapiens), P05186; 200,000 tested, under 10 active; activation factor at 20 µM; purified TNAP, CDP-star luminescence, 1 M DEA, 30 min; active compounds read high; 0 = EDTA background, 1 = DMSO-only activity;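 active = activation factor at least 2 at 20 µM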
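system = human TNAP | amount = enzyme diluted 1/800 final | reagent = 100 µM CDP-star substrate | signal = luminescent substrate turnover signal | dosing = one dose, 20 µM | benchmarks = EDTA negative control, DMSO positive control | measure = activation factor | timing = 30 min reaction, room temperature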
TNAP inh no acc – human TNAP enzyme inhibitors, primary screen, biochemical, luminescent, no phosphate acceptor, uHTS; inhibition, % at 20 µM; Alkaline phosphatase, tissue-nonspecific isozyme (Homo sapiens), P05186; purified TNAP, CDP-star luminescence, 30 min; 0.26% of 200,000 active;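 active = tissue-nonspecific alkaline phosphatase inhibition above about 50% at 20 µM in the single-dose screen, limit read from the data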;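 note: 0% = DMSO negative control and 100% = EDTA positive control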
CHT activ conf – CHT activators, confirmation, cell-based, membrane potential dye, duplicate; shares compounds with CHT allo act; CHT-expressing cells, membrane potential dye fluorescence (FDSS); % of choline EC20–EC90 response window; HEK293 expressing CHT LV-AA mutant; choline added at its EC20; activation, % at 10 µM; 91% of 2,500 active; AID 504833, 2011;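 active = primary screen active, with duplicate mean activation above negative control mean plus 3 SD, cut at about 11% in these data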
HEK293 MP dye – membrane potential response in parental HEK293 cells, counter-screen for CHT activator project, cell-based, membrane potential dye. shares compounds with CHT allo act. membrane potential dye fluorescence (FDSS); measured after EC20 choline addition. ratio readout change at 10 µM, hits read low. 62% of 2,500 active;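 active = duplicate-averaged ratio beyond 3 SD from buffer wells, up or down, though filed actives are nearly all decreases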
Starred values were filed as active, the others as inactive; i = inactive; x = not tested or not shown.

SMILES	TNAP inh hi DEA	CHT inh	CHT allo act	ABCB6 inh MLPCN	TNAP act hiacc	TNAP inh no acc	CHT activ conf	HEK293 MP dye
Cc1cc2nc(-c3ccccc3)c(Cc3cccc(Cl)c3)n2c(C)c1Br	x	x	x	97	x	x	x	x
COc1ccc(C(CNC(=O)CSc2ccc(Br)cc2C)N2CCOCC2)cc1 (configuration not stated)	x	i	i	95	x	x	-1	i
O=C1c2cccc([N+](=O)[O-])c2C(=O)N1CCO	-4	i	i	404	1	-10	x	x
CCn1c(SCCN2CCOCC2)nc2c1c(=O)n(C)c(=O)n2C	x	i	i	95	x	x	49*	-38*
CCCCCN(C(=O)CCC(=O)OCC(=O)N1CCCC(C)C1)c1c(N)n(CCCC)c(=O)[nH]c1=O (configuration not stated)	x	i	i	101	x	x	x	x
Nc1c(C(=O)NCc2ccc3c(c2)OCO3)c2nc3ccccc3nc2n1CCCN1CCOCC1	-1	i	7.4*	97	1	-16	12*	i
c1ccc(-c2cn(-c3ccccc3)c3[n+]2CCS3)cc1	0	i	6.8*	98	1	-9	56*	-34*
O=C(N[C@@H]1CCC(=O)N(CC[C@H](Oc2ccccc2)c2ccccc2)CC1)OCc1ccccc1	x	i	i	96	x	x	25*	i
CCN1CCc2c(sc(NC(=O)c3ccc(S(=O)(=O)N(C)CC4CCCO4)cc3)c2C(N)=O)C1 (configuration not stated)	x	i	i	105	x	x	69*	-38*
CC(=O)Oc1ccccc1/C=C/c1ccc2ccccc2[n+]1C	x	i	6.9*	107	x	x	48*	-42*
O=c1cc(O)nc(SCc2ccccc2)n1-c1ccc(Cl)cc1	-3	i	i	102	1	-8	x	x
O=[N+]([O-])c1ccc(OC(F)F)c(/C=N/n2cnnc2)c1	x	i	i	95	x	x	21*	-24*
CCn1c(=N)c(C(=O)NCc2cccnc2)cc2c(=O)n3cccc(C)c3nc21	-2	x	x	x	1	-6	x	x
CCOC(=O)c1sc2ncn(/N=C/N(C)C)c(=O)c2c1C	-5	i	i	96	1.1	-13	x	x
COc1ccc(-c2c(C(C)=O)c(C)nc3sc4c(=N)n(N)cnc4c23)cc1	-4	i	6.7*	99	1	-4	41*	-38*
COc1ccc2nc(N/C(N)=N/C(=S)Nc3c(C)cccc3C)nc(C)c2c1	1	i	7.1*	92	1	-40	50*	-41*
O=C(NCc1cc(Cl)cc(Cl)c1)c1csc([C@@H]2C[C@H](O)[C@@H](CO)O2)n1	x	x	x	98	x	x	x	x
CCN1CCN(c2cc(C)c3cc(NC(=S)N4CCN(c5ccccc5)CC4)ccc3n2)CC1	3	i	i	96	1	-8	x	x
CN(C(=O)CSc1nc2ccccc2c(=O)n1-c1ccc(F)cc1F)C1CCS(=O)(=O)C1 (configuration not stated)	x	x	x	100	x	x	x	x
CN1CCN(c2ccc(-c3cccc(NC(=O)COc4ccc(Cl)cc4Cl)c3)nn2)CC1	x	i	i	103	x	x	x	x
CCC1CCCCN1C(=O)c1c[nH]c2ccc(S(=O)(=O)N(C)c3ccc(Cl)cc3)cc2c1=O (configuration not stated)	-2	i	i	103	1	4	30*	i
Cc1cc(C)cc(-n2c(C)c3c(C)nnc(C)c3c2C)c1	0	i	i	101	1	-2	43*	-28*
Brc1cc2ccccc2[n+](Cc2ccccc2)c1	x	i	7*	92	x	x	76*	-67*
O=C(OCc1cn([C@H]2C[C@H](c3ccccc3)N(Cc3cccs3)C[C@@H]2O)nn1)c1ccccc1	x	x	x	101	x	x	x	x
N#Cc1cc([N+](=O)[O-])ccc1NC(=O)COC(=O)CN1C(=O)C2CCCCC2C1=O (configuration not stated)	x	x	x	99	x	x	x	x
SMILES	TNAP inh hi DEA	CHT inh	CHT allo act	ABCB6 inh MLPCN	TNAP act hiacc	TNAP inh no acc	CHT activ conf	HEK293 MP dye
Cc1ccc(NC(=O)Cn2c([N+](=O)[O-])cnc2C)cc1Cl	x	i	i	93	x	x	x	x
COc1ccc(C[C@H]2CN3C(=NC[C@H]3Cc3ccccc3)N2CCNC(=O)CCC2CCCCC2)cc1	-18	i	i	96	1.2	-8	32*	i
O=C(c1ccc(Cl)cc1)C1CCN(C(=O)C2CC2)CC1	-3	i	i	88	1	-9	x	x
CCn1c(/C=C/Nc2ccccc2)[n+](CC)c2cc(Cl)c(Cl)cc21	0	i	7*	99	1	25	33*	-37*
COc1ccc2c(c1)c1ncn(CCN3CCNCC3)c(=O)c1n2C	1	i	i	94	1	-2	16*	-20*
CC(=O)Nc1ccc(NC(=O)CN(C)S(=O)(=O)c2ccc3c(c2)CCC(=O)N3)cc1	x	i	i	91	x	x	x	x
Cc1cc(C)n(CCN(C)Cc2cn[nH]c2-c2ccc(F)cc2F)n1	-8	i	i	102	1.1	46	x	x
CCOc1ccccc1C(=O)Nc1cc2c(cc1N1CCCC1)n(CC)c(=O)n2CC	x	i	i	97	x	x	51*	i
CC1CCCN(CCCNC(=O)c2ccc3c(c2)N(Cc2cccc(Cl)c2)C(=O)c2ccccc2S3=O)C1 (configuration not stated)	x	x	x	95	x	x	x	x
CC(c1ccccc1)N(CCC(c1ccccc1)C1CCOC(C)(C)C1)C(=O)c1ccco1 (configuration not stated)	-2	i	6.4*	97	1	-6	34*	i
N=C(N)SCCc1cnc[nH]1	x	i	i	97	x	x	x	x
COc1cccc2c3c(c(C)nc12)CC(C)O3 (configuration not stated)	1	i	9.9*	85	1	-5	53*	-70*
CCCCN=CC1=C(O)C(C(=O)OC)C(C)(C)CC1=O (configuration not stated)	3	i	i	99	1	-6	x	x
CCN(CC)C(=O)C1CC(=O)N(c2ccc(F)c(Cl)c2)C1 (configuration not stated)	-6	i	i	101	1.1	-12	x	x
CCCCN(CCCNC(=O)C1CCN(C(=O)c2cc3sccc3n2C)CC1)Cc1ccccc1	x	i	10*	94	x	x	60*	-29*
C[N+](C)(C)CCCNC(=O)c1ccc(/C=N/O)nc1	-2	i	i	107	1	-9	x	x
CCOc1ccc(CCNC(=O)C2CSC3(C)CCC(=O)N23)cc1OCC (configuration not stated)	x	i	i	94	x	x	x	x
COC(=O)COc1ccc2c(c1)O/C(=C\c1cccc([N+](=O)[O-])c1)C2=O	x	i	i	98	x	x	x	x
CN(Cc1ccccn1)C(=O)c1cc(COc2ccc(F)cc2Cl)on1	x	x	x	97	x	x	x	x
